# Measurements collected from several papers.
# Target: Inhibitor of nuclear factor kappa-B kinase subunit alpha (CHUK, Homo sapiens, UniProt O15111)
# Residues used in one study (O15111 1-745): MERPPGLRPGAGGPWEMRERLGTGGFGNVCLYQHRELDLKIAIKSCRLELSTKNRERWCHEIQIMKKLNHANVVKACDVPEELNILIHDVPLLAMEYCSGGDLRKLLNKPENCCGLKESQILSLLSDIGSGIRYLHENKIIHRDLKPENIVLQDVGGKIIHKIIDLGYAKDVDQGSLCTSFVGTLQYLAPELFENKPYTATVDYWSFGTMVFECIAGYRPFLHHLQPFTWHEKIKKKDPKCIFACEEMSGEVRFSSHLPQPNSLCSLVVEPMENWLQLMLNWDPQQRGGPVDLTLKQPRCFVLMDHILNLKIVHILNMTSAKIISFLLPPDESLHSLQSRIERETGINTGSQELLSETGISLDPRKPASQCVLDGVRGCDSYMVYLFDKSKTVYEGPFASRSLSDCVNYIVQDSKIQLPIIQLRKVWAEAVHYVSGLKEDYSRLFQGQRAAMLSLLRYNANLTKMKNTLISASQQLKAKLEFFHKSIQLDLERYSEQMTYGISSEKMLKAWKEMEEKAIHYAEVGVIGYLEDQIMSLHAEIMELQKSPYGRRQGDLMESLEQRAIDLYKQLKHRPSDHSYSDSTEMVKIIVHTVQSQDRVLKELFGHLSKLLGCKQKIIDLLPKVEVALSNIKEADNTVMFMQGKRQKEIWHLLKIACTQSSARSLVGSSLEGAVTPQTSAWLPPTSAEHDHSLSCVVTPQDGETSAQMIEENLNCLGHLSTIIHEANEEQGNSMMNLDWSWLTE
SMILES,read-out,action,technique,concentration,quantity,value
Cc1sc(C(=O)NC2COC2)cc1-n1cc(NC(=O)Nc2c(F)cccc2Cl)cn1,enzyme activity,inhibitor,,10 µM,remaining activity,101%
CC(C)(O)[C@H]1CC[C@H](Nc2ccc3ncc(-c4cccc(C(F)(F)F)c4)n3n2)CC1,enzyme activity,inhibitor,,1 µM,remaining activity,83.6%
CC(=O)N1CCC(c2ccc(C(=O)NC3=NCCN3)cc2C(F)(F)F)CC1,cell-free assay,,competition with immobilised ligand,1 µM,remaining binding,90%
CNC(=O)c1cc(Oc2ccc(NC(=O)Nc3ccc(Cl)c(C(F)(F)F)c3)cc2)ccn1,enzyme activity,inhibitor,,10 µM,inhibition,-35%
O=C(NCc1ncc(C(F)(F)F)cc1Cl)c1ccc2c(c1)C1(CCS(=O)(=O)CC1)[C@H](C1CC1)N2S(=O)(=O)c1ccc(F)cc1,cell-free assay,,competition with immobilised ligand,1 µM,remaining binding,77%
C#Cc1cccc(Nc2ncnc3cc(OCCOC)c(OCCOC)cc23)c1,cell-free assay,,,0.5 µM,remaining signal,94.2%
c1ccc(CNc2nc(N3CCOc4ccccc43)nc3c2CCCC3)cc1,target engagement in cells,inhibitor,chemoproteomics,20 mM,inhibition,10.8%
Cc1ccc(C(=O)NCc2ccsc2)cc1C#Cc1cn(C(C)C)c2ncnc(N)c12,enzyme activity,inhibitor,,1 µM,activity vs control,102%
CCC(=O)N[C@@H]1CC[C@H](C(=O)N(C)c2ccc(-c3nc4ccccc4o3)cc2)C1,cell-free assay,,competition with immobilised ligand,1 µM,remaining binding,100%
CC(C)(C)c1nc(-c2cccc(NS(=O)(=O)c3c(F)cccc3F)c2F)c(-c2ccnc(N)n2)s1,enzyme activity,inhibitor,radiometric,1 µM,remaining activity,97%
Cc1c(C(=O)O)cc(-c2ccc(C3CCNCC3)cc2)c2ccc(-c3ccc(C(F)(F)F)cc3)cc12,cell-free assay,,competition with immobilised ligand,1 µM,remaining binding,98%
CCN(CC)CCNC(=O)c1c(C)[nH]c(/C=C2\C(=O)Nc3ccc(F)cc32)c1C,enzyme activity,inhibitor,,0.3 µM,inhibition,-1%
O=C1Nc2ccc(Cl)cc2C1=Cc1cc(Cl)c(O)c(Cl)c1,cell-free assay,,,0.5 µM,remaining signal,97%
Cc1ccc(C(=O)Nc2ccc(CN3CCN(C)CC3)c(C(F)(F)F)c2)cc1C#Cc1cnc2cccnn12,enzyme activity,inhibitor,,23.5 nM,remaining activity,19%
O=C1NC(=O)c2cc(Nc3ccc(F)cc3)c(Nc3ccc(F)cc3)cc21,cell-free assay,inhibitor,,0.5 µM,remaining signal,99.2%
COc1cccc2c(NCc3ccccc3)nc(-n3c(N)nc4ccccc43)nc12,target engagement in cells,inhibitor,chemoproteomics,20 mM,inhibition,8.5%
CCS(=O)(=O)c1cc2cc(C[C@@](O)(CC(C)(C)c3ccc(F)cc3C(N)=O)C(F)(F)F)[nH]c2cn1,cell-free assay,,competition with immobilised ligand,1 µM,remaining binding,95%
CNCc1ccc(-c2cc(-c3nc(-c4ccc(S(=O)(=O)C(C)C)cc4)cnc3N)on2)cc1,enzyme activity,inhibitor,,0.4 µM,inhibition,17%
O=C(N1CCS(=O)(=O)CC1)N1C[C@H](c2ccc(OC(F)(F)F)cc2)C[C@H](c2nc(C3CC3)no2)C1,cell-free assay,,competition with immobilised ligand,1 µM,remaining binding,97%
COc1cc(Cl)c(C(=O)N[C@@H](CN[C@H]2CC[C@@H](N)CC2)Cc2ccc(C#N)cc2)cc1-c1ccc(CN[C@H](C)c2ccc(C)cc2)o1,enzyme activity,inhibitor,,1 µM,remaining activity,95%
CCCS(=O)(=O)Nc1ccc(F)c(C(=O)c2c[nH]c3ncc(-c4ccc(Cl)cc4)cc23)c1F,enzyme activity,inhibitor,,1 µM,inhibition,< 10%
CC(C)c1ccc(NC(=O)c2cccs2)c(-c2nc3ccccc3[nH]c2=O)c1,enzyme activity,inhibitor,,1 µM,activity vs control,104%
CN([C@@H]1CCc2c(CC(=O)O)c3ccccc3n2C1)S(=O)(=O)c1ccc(F)cc1,cell-free assay,,competition with immobilised ligand,1 µM,remaining binding,100%
CC/C(=N\NC(=O)NCc1cccc(O)c1)c1ccc(O)c(C)c1O,enzyme activity,inhibitor,,0.1 µM,inhibition,0.7%
